Laboratory results reported in ChEMBL document CHEMBL3425405, “Discovery of Small Molecules for Up-Regulating the Translation of Antiamyloidogenic Secretase, a Disintegrin and Metalloproteinase 10 (ADAM10), by Binding to the G-Quadruplex-Forming Sequence in the 5' Untranslated Region (UTR) of Its mRNA” (J Med Chem, 2015).
Activity calls are given as the source filed them. The calls are words filed in the database; no cut-off is given here.

Tests used:
[1] = Binding affinity to ADAM10 A10-RNA QGRS (unknown origin) assessed as reduction in RNA G-quadruplex bands at 0.5 to 10 fold excess compound level by native gel electrophoresis method
Method in brief: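 A10-RNA-Wt labeled with Cy3/Cy5 folded in 100 mM KCl, 10 mM Tris-HCl, 0.1 mM EDTA (pH 7.5): 95 °C for 5 min, then cooled to room temperature over 90 min. RNA (2 μM) incubated 5 min at room temperature in the dark with 0, 0.5, 1, 5 or 10-fold excess compound. Run on native 16% polyacrylamide gel at 4 °C.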

[2] = Binding affinity to ADAM10 A10-RNA QGRS (unknown origin) by microscale thermophoresis method
[3] = Toxicity against APP expressing HEK cells assessed as reduction in cell viability after 48 hrs by MTT assay; format: cell-based, HEK293; details: human
[4] = Toxicity against human HeLa cells assessed as reduction in cell viability after 24 hrs by MTT assay; format: cell-based
[5] = Binding affinity to 5'-end biotinylated ADAM10 A10-mutant RNA QGRS (unknown origin) by surface plasmon resonance assay method
Method in brief: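 SPR with 5′-biotinylated A10-RNA-Wt or A10-RNA-Mut immobilized on a neutravidin chip in running buffer (50 mM Tris-HCl pH 7.5, 100 mM KCl). Ligand serial dilutions in running buffer injected at 20 μL/min for association, then dissociation. Chip regenerated with 50 mM NaOH between runs.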

[6] = tested on: HeLa; experiment: Toxicity against human HeLa cells assessed as effect on cell morphology at 0.5 to 2.5 uM after 24 hrs; format: cell-based
Method in brief: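 HeLa cells inspected for cell number and morphology before the luciferase read-out, after reporter-plasmid transfection and 24 h exposure to 0, 0.5, 1 or 2.5 μM compound.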

[7] = tested on: HeLa; experiment: Binding affinity to ADAM10 A10-RNA QGRS (unknown origin) transfected in human HeLa cells assessed as increase in ADAM10 translation efficiency at 1 uM after 24 hrs by Renilla/firefly dual luciferase reporter assay; format: cell-based
Method in brief: (§1)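 HeLa cells transfected with 0.8 μg A10-Wt, A10-Mut or A10-Del plasmid (G-quadruplex motif upstream of Renilla in psiCHECK-2). Screening: 24 h at a single 2 μM concentration. Follow-up: plasmid for 12 h, then 0, 0.5, 1 or 2.5 μM for 24 h. Renilla normalized to firefly, relative to untreated control; mean ± SD of three independent measurements.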

[8] = tested on: HeLa; experiment: Binding affinity to ADAM10 A10-mutant RNA QGRS (unknown origin) transfected in human HeLa cells assessed as increase in ADAM10 translation efficiency at 0.5 to 2.5 uM after 24 hrs by Renilla/firefly dual luciferase reporter assay; format: cell-based; method in brief: as §1
[9] = tested on: HeLa; experiment: Binding affinity to VEGF RNA QGRS (unknown origin) transfected in human HeLa cells assessed as increase in ADAM10 translation efficiency at 2.5 uM after 24 hrs by Renilla/firefly dual luciferase reporter assay; format: cell-based
Method in brief: (§2)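 HeLa cells carrying luciferase reporter plasmids with the N-Ras, Bcl-2 or VEGF 5′-UTR quadruplex (or its mutant) treated with compound up to 2.5 μM for 24 h. Renilla/firefly luciferase activity then measured.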

[10] = tested on: HeLa; experiment: Binding affinity to Bcl-2 RNA QGRS (unknown origin) transfected in human HeLa cells assessed as increase in ADAM10 translation efficiency at 2.5 uM after 24 hrs by Renilla/firefly dual luciferase reporter assay; format: cell-based; method in brief: as §2
[11] = tested on: HeLa; experiment: Binding affinity to ADAM10 5'-UTR RNA QGRS (unknown origin) transfected in human HeLa cells assessed as increase in ADAM10 translation efficiency at 0.5 uM after 24 hrs by Renilla/firefly dual luciferase reporter assay; format: cell-based
Method in brief: (§3)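 HeLa cells transfected with 0.8 μg 5′UTR-Wt or 5′UTR-Mut dual-luciferase plasmid. After 12 h, incubated 24 h with 0, 0.5, 1 or 2.5 μM compound. Renilla luciferase normalized to firefly and expressed relative to the ligand-free control; mean ± SD of three independent experiments, each in triplicate.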

[12] = tested on: HeLa; experiment: Binding affinity to ADAM10 5'-UTR mutant RNA QGRS (unknown origin) transfected in human HeLa cells assessed as increase in ADAM10 translation efficiency at 2.5 uM after 24 hrs by Renilla/firefly dual luciferase reporter assay; format: cell-based; method in brief: as §3
[13] = tested on: HEK-APP; experiment: Binding affinity to ADAM10 A10-RNA QGRS (unknown origin) transfected in HEK-APP cells assessed as increase in ADAM10 protein expression at 0.5 uM after 48 hrs by Western blotting method; format: cell-based
Method in brief: (§4)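 HEK-APP cells (DMEM, 10% FBS, 2 mM glutamine, 0.2 mg/mL G418) treated with 0, 0.5, 0.75, 1 or 1.5 μM compound for 48 h. Lysates in Tris/NaCl/EDTA/1% Triton buffer immunoblotted for ADAM10, APP and β-actin; conditioned medium blotted for sAPPα. Signal by densitometry, normalized to β-actin, relative to blank control; mean ± SD, three independent experiments.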

[14] = tested on: HEK-APP; experiment: Binding affinity to ADAM10 A10-RNA QGRS (unknown origin) transfected in HEK-APP cells assessed as increase in ADAM10 protein expression at 0.75 uM after 48 hrs by Western blotting method; format: cell-based; method in brief: as §4
[15] = tested on: HEK-APP; experiment: Binding affinity to ADAM10 A10-RNA QGRS (unknown origin) transfected in HEK-APP cells assessed as increase in ADAM10 protein expression at 1.5 uM after 48 hrs by Western blotting method; format: cell-based; method in brief: as §4
[16] = tested on: HEK-APP; experiment: Binding affinity to ADAM10 A10-RNA QGRS (unknown origin) transfected in HEK-APP cells assessed as change in ADAM10 mRNA expression at 0.5 to 1.5 uM after 48 hrs by RT-PCR method; format: cell-based
Method in brief: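 HEK-APP cells cultured 48 h with 0, 0.5, 0.75, 1 or 1.5 μM compound. Total RNA isolated and ADAM10 mRNA measured by RT-PCR, normalized to β-actin.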

[17] = Drug accumulation in cytoplasm of APP expressing HEK cells at 2 uM after 2 hrs by confocal microscopy; format: ADME, cell-based; details: human, hek293, 2 h
[18] = tested on: HEK293; experiment: Effect on APP protein expression in APP expressing HEK cells at 0.5 to 1.5 uM after 48 hrs by Western blotting method; format: functional, cell-based; details: Homo sapiens; method in brief: as §4
[19] = tested on: HEK293; experiment: Reduction in Abeta40 protein production in APP expressing HEK cells at 0.5 to 1.5 uM after 48 hrs by ELISA method; format: functional, cell-based; details: Homo sapiens
Method in brief: (§5)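 HEK-APP cells treated 48 h with increasing compound concentrations (0.75, 1, 1.5 μM). Secreted Aβ40 in equal amounts of conditioned medium quantified by sandwich ELISA. Values expressed relative to blank control; mean ± SD of three independent experiments.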

[20] = tested on: HEK293; experiment: Reduction in Abeta40 protein production in APP expressing HEK cells at 0.75 uM after 48 hrs by ELISA method; format: functional, Homo sapiens; design: scale not given: the % may be the effect or the level left; method in brief: as §5
[21] = tested on: HEK293; experiment: Reduction in Abeta40 protein production in APP expressing HEK cells at 1 uM after 48 hrs by ELISA method; format: functional, Homo sapiens; design: scale not given: the % may be the effect or the level left; method in brief: as §5
[22] = Selectivity index, ratio of affinity to Bcl-2 RNA QGRS (unknown origin) to ADAM10 A10-Wt RNA QGRS (unknown origin) by Renilla/firefly dual luciferase reporter assay

- Activity [1]: Active
- Kd [2]: 4.9 µM
- Activity [5]: inactive
- Drug uptake [17]: Active
- Selectivity Index [22]: 3
Structure (SMILES): CCn1c2ccccc2c2cc(/C=C/c3cc(N4CCN(C)CC4)c4ccccc4[n+]3C)ccc21.[I-]
- IC50 at 48 h [3]: 10.7 µM
- IC50 at 24 h [4]: 20.9 µM
- Activity [6]: Non-toxic
- Activity [7]: 46.9%
- Activity [8]: inactive
- Activity [9]: inactive
- Activity [10]: 20%
- Activity [11]: 9.7%
- Activity [12]: inactive
- Activity [13]: 20.2%
- Activity [14]: 55.1%
- Activity [15]: 92.9%
- Activity [16]: inactive
- Activity [18]: inactive
- Activity [19]: Dose-dependent effect
- Activity [20]: 7.7%
- Activity [21]: 20.7%
